GPR7 antag – GPR7 receptor antagonists, primary screen, cell-based, fluorescence, single concentration | hit rate 1.1% among 290,000 | AID 1861, 2009 | inhibition, % at 4.4 µM | GPR7-expressing cells, fluorescence antagonist assay; in the data active = inhibition above about 16%, passing the limit was not always enough;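 note: cells stimulated with the agonist NPW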
Target sequence (P48145 whole entry, looked up): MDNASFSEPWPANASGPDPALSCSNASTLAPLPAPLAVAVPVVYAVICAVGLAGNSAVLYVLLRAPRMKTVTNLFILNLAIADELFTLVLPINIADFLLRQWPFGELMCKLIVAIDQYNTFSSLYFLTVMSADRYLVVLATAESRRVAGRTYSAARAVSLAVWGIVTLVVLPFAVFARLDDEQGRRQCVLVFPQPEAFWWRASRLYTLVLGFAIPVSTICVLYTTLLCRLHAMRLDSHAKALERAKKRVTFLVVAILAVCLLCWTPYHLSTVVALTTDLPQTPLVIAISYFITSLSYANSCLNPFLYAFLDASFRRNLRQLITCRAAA
TAAR1 ag – human TAAR1 agonists, primary screen, Fluo-8 calcium fluorescence, CHO RD-HGA16 cells | vehicle wells 0%, saturating PEA agonist 100% | AID 624467, 2012 | activation, % at 3 µM | Trace amine-associated receptor 1 (Homo sapiens), Q96RJ0 | hit rate 0.99% among 360,000;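 active = activation above the mean activation of all test compounds in the run plus 3 SD, cut at about 38% in these data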
Target sequence (Q96RJ0 whole entry, looked up): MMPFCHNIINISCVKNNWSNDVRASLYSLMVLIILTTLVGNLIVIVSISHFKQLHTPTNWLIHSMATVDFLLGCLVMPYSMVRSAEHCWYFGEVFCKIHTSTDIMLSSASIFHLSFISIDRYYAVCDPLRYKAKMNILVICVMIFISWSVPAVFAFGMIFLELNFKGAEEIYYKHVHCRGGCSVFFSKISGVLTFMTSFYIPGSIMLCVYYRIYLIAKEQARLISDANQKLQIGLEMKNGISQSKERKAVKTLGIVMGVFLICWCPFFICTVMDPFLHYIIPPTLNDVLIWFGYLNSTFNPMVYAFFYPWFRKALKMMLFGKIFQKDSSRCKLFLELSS
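Repeats: no replicates (n 1) | Material: CHO-derived RD-HGA16 cells with stable Gα16 and human TAAR1 | Technique: Kinetic Fluo-8 calcium fluorescence | Schedule: 17-24 h seeding, 75 min 37 °C dye, 30 min RT | Evaluation: % activation from peak over basal fluorescence ratio, DMSO-to-PEA scaled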
CHO parental Ca – ATP-evoked calcium signal inhibitors, parental CHO, primary screen, counter-screen for OX1R antagonist project, cell-based, fluorescence, Fluo-8 calcium dye; parental CHO-K1, ATP-induced calcium, Fluo-8 fluorescence; inhibition, % at 5.6 µM; hit rate 0.63% among 330,000;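 active = inhibition above that plate's mean sample inhibition plus 3 SD, cut at about 26% in these data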
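Measured by: calcium-sensitive Fluo-8 fluorescence / Test system: CHO parental line / Controls: ATP-challenged DMSO wells low, unchallenged DMSO wells high / Measure: % inhibition / Compound: single nominal dose of 5.6 µM per compound / Replicates: single well per compound, no replicates / Reagent: ATP as calcium-mobilizing challenge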
OX1R antag-1 – antagonists of human orexin 1 receptor (OX1R). Orexin/Hypocretin receptor type 1 (Homo sapiens), O43613. OX1R-expressing cells, FRET antagonist read-out. inhibition, % at 6.6 µM. hit rate 1.8% among 330,000; in the data active = inhibition mostly above about 38%, no sharp cut-off; inactive = mostly below about 40%
OX1R antag-2 – OX1R (HCRTR1) antagonists, primary screen, fluorescence, CHO/OX1R cells, Fluo-8 calcium, orexin A; hit rate 0.43% among 330,000; Orexin/Hypocretin receptor type 1 (Homo sapiens), O43613; inhibition, % at 5 µM; AID 434989, 2010; Fluo-8 calcium fluorescence;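 active = inhibition above its plate's threshold, mean inhibition of all tested compounds on the plate plus 3 SD, cut at about 37% in these data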
TAAR1 antagonist – human TAAR1 antagonists, primary screen, Fluo-8 calcium fluorescence, CHO RD-HGA16 cells. hit rate 1.5% among 360,000. AID 624466, 2012. inhibition, % at 3 µM. antagonist. Trace amine-associated receptor 1 (Homo sapiens), Q96RJ0;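 active = inhibition above a per-plate cutoff, the mean inhibition of test compounds on that plate plus 3 SD, cut at about 49% in these data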
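Assay system: RD-HGA16 CHO cells with stable hTAAR1 and Gα16 / Reagent: EC80 β-phenethylamine stimulus / Doses: 3 µM, single point / Timing: dye loading 75 min at 37 °C, then 30 min room temperature / Measured by: Fluo-8 intracellular calcium dye fluorescence, real-time kinetic reads / Controls: vehicle wells and EC80 agonist wells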
Numbers stand for hits; – = inactive; · = no result shown. The list is not random: actives were taken first. Their share in the collection is about 4.5%.

SMILES | GPR7 antag | TAAR1 ag | CHO parental Ca | OX1R antag-1 | OX1R antag-2 | TAAR1 antagonist
O=C(NNC(=O)c1cc2ccccc2oc1=O)c1ccccc1[N+](=O)[O-] | – | – | – | 77 | – | –
F[B-](F)(F)c1cncnc1 | · | – | · | · | · | –
CCCc1nnc(NC(=O)CCC(=O)N2CCN(Cc3cc(Cl)ccc3OC)CC2)s1 | – | – | – | – | – | –
C=CCSc1nc(N)c2c(C)c(C)sc2n1 | – | – | – | 46 | – | –
Cc1cc(NC(=O)CCC(=O)N(Cc2ccco2)C(C(=O)NC2CCCC2)c2ccccc2)no1 (stereo not drawn) | – | – | – | – | – | –
COc1ccc(-c2cc(C(=O)NCC(c3ccccc3)N(C)C)c3ccccc3n2)cc1OC (stereo not drawn) | – | – | – | – | – | –
CCNC(=O)N1C[C@H]2CON(C)[C@H]2C[C@H]1c1ccc(N2CCCCC2)cc1 | · | – | · | · | · | –
O=C(CSc1nc(-c2ccccc2)nc2ccc(F)cc12)Nc1ccc(C(=O)O)cc1 | – | – | – | – | – | –
O=C(Nc1ccc(NC(=O)c2cc3ccccc3o2)cc1)c1ccc2c(c1)OCCO2 | – | – | – | – | – | –
Cc1cc(S(=O)(=O)c2ccc([N+](=O)[O-])cn2)ccc1Br | · | – | 55.2 | – | – | –
COCCNC(=O)CN(C(=O)c1ccc(N2CCCC2)nc1)c1ccccc1 | 25 | – | – | – | – | –
CCc1ccc([C@@H]2CC=C(C(=O)O)[C@H](c3cccc(Cl)c3)N2S(=O)(=O)c2ccc(C)cc2)cc1 | · | – | – | 71 | – | –
Cc1[nH]n(-c2ccccc2)c(=O)c1/C=N/NC(=O)c1ccc(O)cc1O | – | · | – | 37 | – | ·
CC(NCC(O)COC1CCC(C(C)(C)C)CC1)c1ccccc1 (stereo not drawn) | – | 44 | – | – | – | –
CNS(=O)(=O)c1cccc(C(=O)OCc2cc(=O)oc3c(C)c(O)ccc23)c1 | – | – | – | – | – | –
Oc1ccccc1/C=N/Nc1nccnc1Cl | – | 41 | – | – | – | –
O=C(Nc1ccc(F)cc1)c1nn(-c2ccccc2)c(=O)cc1Cl | 46 | – | · | · | · | –
OCCNc1nc(-c2cccnc2)nc2ccccc12 | – | – | – | – | – | –
COc1ccc(CCNC(=O)CSc2nnc(CNC(=O)c3cc(OC)c(OC)c(OC)c3)o2)cc1OC | – | – | – | – | – | –
COc1ccccc1-c1nnc2sc(-c3cc4ccccc4o3)nn12 | 18 | – | – | – | – | –
CCC(=O)c1ccc(OCc2ccc(C(=O)c3ccccc3)cc2)cc1 | – | – | 65 | – | – | –
Cc1cc(Nc2ccccc2)nc(-c2ccccc2O)n1 | – | – | – | – | – | –
COc1cccc(Nc2nc(Nc3ccc(Cl)c(C(=O)O)c3)nc(C)c2[N+](=O)[O-])c1 | · | – | – | – | – | –
CCCc1cc(=O)[nH]c(SCC(=O)Nc2ccc(N3CCCCC3)cc2)n1 | · | – | – | – | – | –
CC(C)COc1ccc(CNC(=S)NCc2ccccc2)cc1 | – | – | – | – | – | –
SMILES | GPR7 antag | TAAR1 ag | CHO parental Ca | OX1R antag-1 | OX1R antag-2 | TAAR1 antagonist
COc1cc(-c2cc(C(=O)Nc3ccc(S(N)(=O)=O)cc3)c3ccccc3n2)cc(OC)c1OC | – | – | – | – | – | –
CCOC(=O)[C@]12CCCC=C1N(CCC1=CCCCC1)C(=O)[C@H](CC(=O)NCC1CCCCC1)C2 | · | – | · | · | · | –
CCN(Cc1ccccc1)C(=O)c1cc(-c2ccc(OC)c(OC)c2)nc2ccccc12 | – | – | – | – | – | 67
O=C(NC1CCCC1)C(c1ccsc1)N(Cc1ccccc1)C(=O)Cc1cccs1 (stereo not drawn) | – | – | – | – | – | 51.8
CN(C)C(=O)c1cccc(-c2cccc(-c3nc(C(=O)NCc4ccccc4)cc4c3[C@@H](CCO)N(S(=O)C(C)(C)C)C4)c2)c1 (stereo partly drawn) | · | – | · | · | · | 61.3
Cc1ccc(NC(=O)c2ccc3nsnc3c2)c(C)c1 | – | – | – | – | – | –
Cc1ccc(NC(=O)CSc2ccc(C(N)=O)cc2[N+](=O)[O-])cc1C | – | – | 32.7 | – | – | –
Cc1cc(C(=O)NC2CCCc3c2cnn3-c2ccc(C)c(C)c2)n(C)n1 (stereo not drawn) | – | – | 45.4 | – | – | –
CCOC(=O)c1sc(N)c(C#N)c1CSc1nc2ccc(C)cc2[nH]1 | – | – | – | – | – | –
Clc1ccc(Cc2ccc(SCc3ccccc3)nn2)c(Cl)c1 | – | – | – | – | – | 50
COc1cc(NC(=O)Cn2cnc(C(=O)Nc3ccc(C)c(C)c3)n2)cc(OC)c1OC | · | – | – | – | – | –
CN(C)c1ccc(P(=O)(COc2ccc([N+](=O)[O-])cc2)c2ccc(N(C)C)cc2)cc1 | 20 | – | – | – | – | –
CSCCCc1cn([C@@H](CO)C(=O)NCCCCCCCCCCC(=O)N2CCNCC2)nn1 | · | – | – | – | – | –
O=C(NCC1CCCN1S(=O)(=O)c1ccccc1)c1cccc(Cl)c1 (stereo not drawn) | · | – | – | 60 | – | –
C[C@@H]1C=CCCO[C@]12C(=O)N(CC1CC1)c1ccccc12 | · | – | · | · | · | –
NC(=O)c1ncn([C@@H]2O[C@H](C(=O)N[C@H](Cc3c[nH]c4ccccc34)C(=O)N3CCN(C(=O)C4CC4)CC3)[C@@H](O)[C@H]2O)n1 | · | – | · | · | · | –
COc1ccc(CCNC(=O)CSc2nc3scc(-c4ccccc4)c3c(=O)[nH]2)cc1 | · | – | – | – | – | –
Cc1ccc(-c2noc(CN(C(=O)C(c3ccccc3)c3ccccc3)C(C)C)n2)cc1 | – | – | 52 | – | – | –
CCC1(C)OC(=O)N2CCc3c(C)[nH]c4c(C)ccc(c34)C21C (stereo not drawn) | 18 | – | – | – | – | –
FC(F)Sc1ccc(N=C2NN=C(c3ccc4c(c3)OCCO4)CS2)cc1 | – | – | – | – | – | –
Cc1ccc(Nc2ccc([N+](=O)[O-])cn2)cc1Cl | – | – | · | · | · | 54
c1ccc2c(c1)[nH]c1c(N3CCC4(CC3)OCCO4)ncnc12 | – | · | 60 | 66 | – | ·
Cc1cccc(OCCC(=O)Nc2ccc(N3CCOCC3)cc2N2CCOCC2)c1 | · | – | – | – | – | –
CC(C)CCN1C(Nc2ccccc2)=NC[C@@H]1Cc1ccccc1 | – | – | – | – | – | –
COc1cccc(/C=N/Nc2nnc(C)n2N)c1OCc1ccccc1Cl | – | – | – | 67 | – | –
SMILES | GPR7 antag | TAAR1 ag | CHO parental Ca | OX1R antag-1 | OX1R antag-2 | TAAR1 antagonist
COc1ccc([C@@H]2CC=C(C(=O)O)[C@H](c3ccc(F)cc3)N2S(=O)(=O)c2ccc(Cl)cc2)cc1 | · | – | – | – | – | –
CC1(C)CC(=O)C=C(C(=O)N2CCCC(C(=O)c3cccc(C(F)(F)F)c3)C2)O1 (stereo not drawn) | – | – | – | – | – | –
O=C(NCc1ccco1)c1ccc2c(c1)C(=O)c1ccccc1-2 | – | – | – | 37 | – | –
COc1ccc(-c2cscc2N)cc1 | · | – | · | · | · | –
CCOC(=O)Cc1csc(SCC(=O)N2CCN(c3ccccc3)CC2)n1 | · | – | – | – | – | –
Cc1[nH]nc(-c2ccc(O)cc2O)c1-c1ccc(Cl)cc1 | – | – | – | – | – | –
OCc1ccccc1OCc1ccccc1 | · | – | · | · | · | –

Source: PubChem
